These results are taken from PMC3772642 (Nature, 2009).

No end group written: not given here. *: point of attachment. Dansyl = CN(C)c1cccc2c(S(=O)(=O)*)cccc12; Me3 = trimethyl-lysine, K(Me3)

For one test, the target named is ΔEed (Homo sapiens, UniProt O75530, M370T). The experiment in a line: crystal structure of ΔEed with ligand. Format: binding. The settings on record: crystallisation additive 0.6–0.7 M NDSB-195, 4.0–4.1 M formate. Summed up: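 ΔEed carrying Met-370Thr was purified by size exclusion (50 mM Tris-HCl pH 8.7, 150 mM NaCl, 3 mM TCEP) and held at 1.5 mg/ml with peptide at 7-fold molar excess, 15 mM TCEP. Hanging-drop vapour diffusion was run at 18 °C, mixing equal volumes with 3.7–3.9 M formate. Apo ΔEed (2.5 mg/ml) used 4.0–4.1 M formate with 0.6–0.7 M NDSB-195.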

Test [1] deals with chromatin reconstituted with histones containing the different levels of H3K36 methylation. As to the kind of experiment: pull-down, H3K36 methylated chromatin. Format: binding. Particulars: NiNta pull-down, Fig. S8. In a few lines: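 Chromatin arrays were built from recombinant histones carrying single chemically installed methyl-lysine analogs, assembled into octamers, formed by salt dialysis and cleared of free histone on an agarose column. 2 ug chromatin was incubated with 2 ug full-length His-tagged Eed in 50mM Tris pH8.0, 50mM NaCl, 1 mM EDTA, 0.1% NP40 for 2 hours at 4°C with NiNta beads. Beads were washed extensively, eluted in SDS loading buffer and analysed by western blot.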

The subject of test [2] is chromatin trimethylated on H3K9. The experiment in a line: pull-down, chromatin trimethylated on H3K9. The settings on record: 2 ug chromatin, 2 ug protein or complex, 2 hours at 4 C, western blot. Format: binding. Summed up:
(§1)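 Recombinant histones were made in E. coli, assembled into octamers and formed into chromatin by salt dialysis, then purified on an agarose column. Chromatin (2 ug) was incubated with 2 ug Sf9-reconstituted PRC2-Ezh2 in 50 mM Tris pH 8.0, 50 mM NaCl, 1 mM EDTA, 0.1% NP40 with M2 beads for 2 h at 4 °C. Beads were washed, eluted in SDS loading buffer and analysed by western blot against a beads-only control.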
For orientation: A western blot detects proteins with antibodies after separation by electrophoresis.

In a further test the test system is nucleosomes. The experiment in a line: pull-down, nucleosomes. Format: binding. The settings on record: methylated or unmodified nucleosomes, not separated. Summed up:
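Reconstituted chromatin arrays (salt dialysis, agarose-column purified to remove free histone) at 2 ug were incubated with 2 ug protein or complex in 50mM Tris pH8.0, 50mM NaCl, 1 mM EDTA, 0.1% NP40 for 2 hours at 4°C. Capture was on NiNta beads for Eed or M2 beads for PRC2. After extensive washing, beads were eluted in SDS loading buffer and analysed by western blot.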

The subject of a further test is unmodified chromatin. The experiment in a line: pull-down, unmodified chromatin. Format: binding. The settings on record: M2-Beads pull-down, 2 hours at 4 C, western blot. Summed up: as §1
Test [3] has as its target truncated version of Eed (residues 77 to 441), ΔEed (UniProt O75530). The experiment in a line: other fluorescence titration.
The target of test [4] is truncated version of Eed (residues 77 to 441), ΔEed (UniProt O75530 78-441, Met-370Thr). The experiment in a line: other fluorescence titration.

Regarding `CC[N+](C)(C)CCCS(=O)(=O)[O-]` [NDSB-195], the “electron density in central pocket of ΔEed” value at ΔEed is listed as “able to build into the extra electron density”.
As for Eed: full-length His-tagged Eed protein, the “interaction with H3K36 methylated chromatin” value in test [1] was “not able to interact”. Further, the “interaction with chromatin trimethylated on H3K9” value in test [2] is on record as “did bind”.
As to “PRC2 Eed (Phe-97Ala): mutant PRC2 complex containing Eed (Phe-97Ala)”, the interaction with nucleosomes result in the test with nucleosomes is “does not show binding to chromatin”.
For the molecule “PRC2 Eed (Tyr-365Ala): mutant PRC2 complex containing Eed (Tyr-365Ala)”, the interaction with nucleosomes result in the test on nucleosomes is on record as “does not show binding to chromatin”.
Take “PRC2: PRC2 complex purified from insect cells co-infected with baculovirus expressing each of the subunits”: the “interaction with chromatin trimethylated on H3K9” value in test [2] is recorded as “bound significantly tighter”. Moreover, the “interaction with unmodified chromatin” value in the test with unmodified chromatin is on record as “displayed some binding”.
R26A of H3K27me3 peptide: the fold reduction of binding against the H3K27me3 peptide in test [3] was 1.5 fold.
As to “ΔEed: truncated version of Eed (residues 77 to 441)”, the interaction with nucleosomes result with nucleosomes is reported as “failed to interact with nucleosomes”.

B1: dansyl labelled peptide KKKARK(Me3)SAGAAK-dansyl (peptide)
peptide: KKKARK(Me3)SAGAAK(Dansyl)
modifications: not fully specified; printed as KKKARK(Me3)SAGAAK-dansyl
For B1, the binding result in test [4] is given as “binds”.
